The values below come from ChEMBL document CHEMBL4145447, “4-arylamidobenzyl substituted 5-bromomethylene-2(5H)-furanones for chronic bacterial infection” (Eur J Med Chem, 2018).

As usually defined, the inhibition is the drop in the measured response relative to a control, in per cent.

For test [1], the target named is Elastase (Pseudomonas aeruginosa (strain ATCC 15692 / PAO1 / 1C / PRS 101 / LMG12228)) (UniProt P14756). Kind of test: Inhibition of Pseudomonas aeruginosa PAO1 GFP-fused quorum sensing lasB at 10 uM measured every 15 mins up to 12 hrs by GFP reporter gene assay relative to control. Put shortly: (§1)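 GFP reporter strains of P. aeruginosa PAO1 (lasB-, rhlA- or pqsA-promoter fused to unstable gfp(ASV)) grown overnight in LB at 37 °C, 200 rpm, 18 h, then diluted 1:100. Culture mixed 1:1 with compound diluted in LB from 10 mM DMSO stock (0.1% DMSO final). Fluorescence (ex 485/em 528 nm) read every 15 min at 37 °C for ≥12 h.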

Test [2] deals with Pseudomonas aeruginosa PAO1. Kind of test: Inhibition of Pseudomonas aeruginosa PAO1 GFP-fused quorum sensing rhlA at 10 uM measured every 15 mins up to 12 hrs by GFP reporter gene assay relative to control. Put shortly: as §1
Background: In a reporter assay the amount or activity of a reporter protein is the signal.

Test [3] has as its system RAW264.7. The test can be described thus: Anti-inflammatory activity in mouse RAW264.7 cells assessed as inhibition of LPS-induced NO production at 10 uM preincubated for 2 hrs followed by LPS stimulation and measured after 48 hrs by Griess method relative to control. The format is functional. Put shortly:
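RAW264.7 cells seeded at 5 × 10^4/well and cultured 18 h, then given 10 µM compound plus LPS 100 ng/mL for 48 h at 37 °C. Supernatant mixed 1:1 with Griess reagent (1% sulfanilamide, 0.1% naphthylethylenediamine in 5% phosphoric acid) for 10 min; nitrite read at OD540.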
Background: Griess reagent forms a coloured azo dye with nitrite.

Test [4] has as its target T1, Anthranilate--CoA ligase (Pseudomonas aeruginosa (strain ATCC 15692 / DSM 22644 / CIP 104116 /JCM 14847 / LMG 12228 / 1C / PRS 101 / PAO1)) (UniProt Q9I4X3).
T1 sequence (whole entry): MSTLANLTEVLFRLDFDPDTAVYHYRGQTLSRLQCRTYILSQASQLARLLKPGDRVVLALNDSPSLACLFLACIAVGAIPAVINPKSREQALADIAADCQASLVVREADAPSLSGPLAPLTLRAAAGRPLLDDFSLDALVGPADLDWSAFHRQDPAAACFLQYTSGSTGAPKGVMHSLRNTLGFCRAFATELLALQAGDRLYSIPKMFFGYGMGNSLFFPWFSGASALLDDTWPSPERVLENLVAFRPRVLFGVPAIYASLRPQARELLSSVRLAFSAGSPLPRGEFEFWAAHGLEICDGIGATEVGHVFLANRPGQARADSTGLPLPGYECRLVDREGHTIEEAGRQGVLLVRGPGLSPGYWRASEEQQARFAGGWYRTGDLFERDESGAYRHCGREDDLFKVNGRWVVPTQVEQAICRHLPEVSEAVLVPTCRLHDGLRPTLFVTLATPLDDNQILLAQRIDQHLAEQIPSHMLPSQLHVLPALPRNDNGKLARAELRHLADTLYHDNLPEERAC
Kind of test: Inhibition of Pseudomonas aeruginosa PAO1 GFP-fused quorum sensing pqsA at 10 uM measured every 15 mins up to 12 hrs by GFP reporter gene assay relative to control. In short, it runs like this:
as §1

Chain of Elastase (Pseudomonas aeruginosa (strain ATCC 15692 / PAO1 / 1C / PRS 101 / LMG12228)) (P14756 198-498 limits assumed): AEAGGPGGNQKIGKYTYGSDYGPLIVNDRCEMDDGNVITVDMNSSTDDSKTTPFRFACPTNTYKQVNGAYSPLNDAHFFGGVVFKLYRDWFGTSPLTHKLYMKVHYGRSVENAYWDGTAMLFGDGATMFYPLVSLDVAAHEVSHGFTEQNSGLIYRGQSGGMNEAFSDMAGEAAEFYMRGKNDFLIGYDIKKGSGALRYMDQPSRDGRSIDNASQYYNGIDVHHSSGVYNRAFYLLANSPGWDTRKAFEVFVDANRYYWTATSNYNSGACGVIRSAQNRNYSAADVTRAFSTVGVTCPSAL

On to `O=C1C=C(Cc2ccc(NC(=O)c3cccs3)cc2)C(=C(Br)Br)O1`, for which the inhibition in test [1] was 20%; in test [2] it was 19.6%; in test [4] it was 26.4%. For the same compound, in test [3], the inhibition at 10 µM came to 39.9%.
On the same counts, the results for `O=C(/C=C/c1ccccc1)Nc1ccc(CC2=CC(=O)OC2=C(Br)Br)cc1` are 9.48%, 18.1%, 16.2% and 54.4%.
As to `O=C1C=C(Cc2ccc(NC(=O)c3cccs3)cc2)C(=CBr)O1`, the inhibition in test [1] was 10.2%; in test [2], 23.9%; in test [4] it was 20.3%. In test [3], the inhibition at 10 µM turned out to be 54.2%.
`O=C(Cc1c(Cl)cccc1Cl)Nc1ccc(CC2=CC(=O)OC2=C(Br)Br)cc1`: the inhibition in test [1] is 19.1%; in test [2] it was 19.2%; in test [4] it was 19.3%. Also, in test [3], the inhibition at 10 µM amounted to 53.5%.
In the same order, the values of `O=C1C=C(Cc2ccc(NC(=O)c3ccccc3)cc2)C(=CBr)O1` are 16.1%, 17.2%, 34.5% and 46.2%.
On the same counts, the results for `O=C(CCc1ccccc1)Nc1ccc(CC2=CC(=O)OC2=CBr)cc1` are 14.9%, 15.2%, 20.6% and 64.8%.
Consider `O=C(Cc1ccc(Br)cc1)Nc1ccc(CC2=CC(=O)OC2=C(Br)Br)cc1`, for which the inhibition in test [1] amounted to 10.4%; in test [2], 20%; in test [4], 27.9%. In test [3], the inhibition at 10 µM is 50.7%.
With `O=C(CCc1ccccc1)Nc1ccc(CC2=CC(=O)OC2=C(Br)Br)cc1`, the inhibition in test [1] was 11%; in test [2] it was 19.5%; in test [4], 22.9%. The inhibition at 10 µM in test [3] worked out at 48.1%.
Regarding `O=C1C=C(Cc2ccc(NC(=O)c3ccco3)cc2)C(=C(Br)Br)O1`, the inhibition was determined as 22.9% in test [1], 23.6% in test [2] and 34.6% in test [4]. Moreover, in test [3], the inhibition at 10 µM is 44.5%.
In the same order, the values of `O=C(Cc1ccc(F)cc1)Nc1ccc(CC2=CC(=O)OC2=C(Br)Br)cc1` are 9.49%, 15.9%, 20% and 59.2%.
As to `COc1ccc(CC(=O)Nc2ccc(CC3=CC(=O)OC3=C(Br)Br)cc2)cc1`, the results for the inhibition in test [1], in test [2] and in test [4] were 11.8%, 13.8% and 20.6%, respectively. In test [3], the inhibition at 10 µM came to 25.2%.
On the same counts, the results for `COc1ccc(/C=C/C(=O)Nc2ccc(CC3=CC(=O)OC3=C(Br)Br)cc2)cc1` are 5.03%, 12.9%, 21.9% and 44.3%.
On the same counts, the results for `COc1cc(CC(=O)Nc2ccc(CC3=CC(=O)OC3=C(Br)Br)cc2)cc(OC)c1OC` are 9.79%, 7.66%, 19.5% and 21.2%.
For `COc1ccc(C=CC(=O)Nc2ccc(CC3=CC(=O)O/C3=C/Br)cc2)cc1`, the inhibition was found to be 12.2% in test [1], 10.6% in test [2] and 24.3% in test [4]. Also, the inhibition at 10 µM in test [3] was 61%.
Take `COc1ccc(CC(=O)Nc2ccc(CC3=CC(=O)OC3=CBr)cc2)cc1`: the inhibition in test [1] came to 14.8%; in test [2], 11.8%; in test [4], 26.4%. Further, the inhibition at 10 µM in test [3] was 39.3%.
For `O=C1C=C(Cc2ccc(NC(=O)c3ccco3)cc2)C(=CBr)O1`, the results for the inhibition in test [1], in test [2] and in test [4] were 17.3%, 13.6% and 20.4%, respectively. Further, the inhibition at 10 µM in test [3] is 59.9%.
As for `O=C1C=C(Br)/C(=C/Br)O1`, the values for the inhibition in test [1], in test [2] and in test [4] were 21.4%, 24% and 20.2%, respectively.
